Data reported in ChEMBL document CHEMBL1649119, “Daptomycin pharmacokinetics in adult oncology patients with neutropenic fever” (Antimicrob Agents Chemother, 2009).
Converted amounts (≈) assume the structure as drawn.

Legend:
[1] = Plasma concentration in young healthy human at 4 mg/kg, iv administered as single dose 30 mins infusion measured after 24 hrs; format: ADME, organism-based; parameters: dose 4 mg/kg, route intravenous
[2] = Cmax in adult human subjects at 6 mg/kg, iv administered as single dose 30 mins infusion; format: ADME, organism-based; parameters: dose 6 mg/kg, route intravenous; details: in vivo
[3] = Cmax in nonobese human at 4 mg/kg, iv administered as single dose 30 mins infusion; format: ADME, organism-based; parameters: dose 4 mg/kg, route intravenous; details: in vivo
[4] = Cmax in old healthy human at 4 mg/kg, iv administered as single dose 30 mins infusion; format: ADME, organism-based; parameters: dose 4 mg/kg, route intravenous; details: in vivo
[5] = Apparent volume of distribution during terminal phase in healthy human subjects at 12 mg/kg, iv administered as 30 mins infusion every 24 hrs measured on day 4; format: ADME, organism-based; parameters: dose 12 mg/kg, route intravenous; details: in vivo
[6] = Tmax in cancer patient with neutropenic fever at 6 mg/kg, iv administered as 30 mins infusion every 24 hrs; format: ADME, organism-based; parameters: dose 6 mg/kg, route intravenous; details: human, in vivo
Summary of the method: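 29 adult oncology patients with neutropenic fever received 6 mg/kg (total body weight) daptomycin as a 30-min IV infusion every 24 h. Plasma was sampled predose, at end of infusion, and 0.5, 1, 2, 4, 8, 12 and 24 h after infusion start. Total drug was measured by validated HPLC (linear 1–100 μg/ml, detection limit 1 μg/ml). Tmax was the observed value, analysed noncompartmentally.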

Enterococcus = assay: Antimicrobial activity against Enterococcus; format: functional
[7] = Apparent volume of distribution during terminal phase in healthy human at 6 mg/kg, iv administered as 30 mins infusion every 24 hrs measured on day 1; format: ADME, organism-based; parameters: dose 6 mg/kg, route intravenous; details: in vivo
[8] = Cmax in healthy human at 8 mg/kg, iv administered as 30 mins infusion every 24 hrs measured on day 1; format: ADME, organism-based; parameters: dose 8 mg/kg, route intravenous; details: in vivo
[9] = Renal clearance in young healthy human at 4 mg/kg, iv administered as single dose 30 mins infusion; format: ADME, organism-based, Kidney; parameters: dose 4 mg/kg, route intravenous; details: in vivo, read-out: CL_renal (converted)
[10] = Half life in young healthy human at 4 mg/kg, iv administered as single dose 30 mins infusion; format: ADME, organism-based; parameters: dose 4 mg/kg, route intravenous; details: in vivo
[11] = Half life in healthy human at 4 mg/kg, iv administered as single dose 30 mins infusion; format: ADME, organism-based; parameters: dose 4 mg/kg, route intravenous; details: in vivo
[12] = AUC (0 to infinity) in adult human with hepatic impairment at 6 mg/kg, iv administered as single dose 30 mins infusion; format: ADME, organism-based; parameters: time infinity, dose 6 mg/kg, route intravenous; details: plasma
[13] = AUC (0 to infinity) in nonobese adult human at 4 mg/kg, iv administered as single dose 30 mins infusion; format: ADME, organism-based; parameters: time infinity, dose 4 mg/kg, route intravenous; details: plasma
[14] = Plasma concentration in nonobese human subjects at 4 mg/kg, iv administered as single dose 30 mins infusion measured after 24 hrs; format: ADME, organism-based; parameters: dose 4 mg/kg, route intravenous
[15] = AUC (0 to infinity) in healthy human subjects at 12 mg/kg, iv administered as 30 mins infusion every 24 hrs measured on day 1; format: ADME, organism-based; parameters: time infinity, dose 12 mg/kg, route intravenous; details: plasma
[16] = AUC (0 to infinity) in healthy human subjects at 10 mg/kg, iv administered as 30 mins infusion every 24 hrs measured on day 1; format: ADME, organism-based; parameters: time infinity, dose 10 mg/kg, route intravenous; details: plasma
[17] = AUC (0 to infinity) in healthy human subjects at 8 mg/kg, iv administered as 30 mins infusion every 24 hrs measured on day 1; format: ADME, organism-based; parameters: time infinity, dose 8 mg/kg, route intravenous; details: plasma
Homo sapiens [18] = assay: AUC (0 to infinity) in healthy human subjects at 6 mg/kg, iv administered as 30 mins infusion every 24 hrs measured on day 1; format: ADME, organism-based, Plasma; parameters: time infinity, dose 6 mg/kg, route intravenous; details: in vivo
[19] = AUC (0 to infinity) in healthy human at 6 mg/kg, iv administered as 30 mins infusion every 24 hrs measured on day 7; format: ADME, organism-based; parameters: time infinity, dose 6 mg/kg, route intravenous; details: plasma
[20] = AUC (0 to infinity) in healthy human at 6 mg/kg, iv administered as 30 mins infusion every 24 hrs measured on day 1; format: ADME, organism-based; parameters: time infinity, dose 6 mg/kg, route intravenous; details: plasma
[21] = Cmax in healthy human subjects at 10 mg/kg, iv administered as 30 mins infusion every 24 hrs measured on day 4; format: ADME, organism-based; parameters: dose 10 mg/kg, route intravenous; details: in vivo
[22] = Cmax in healthy human subjects at 12 mg/kg, iv administered as 30 mins infusion every 24 hrs measured on day 1; format: ADME, organism-based; parameters: dose 12 mg/kg, route intravenous; details: in vivo
[23] = Cmax in healthy human at 8 mg/kg, iv administered as 30 mins infusion every 24 hrs measured on day 14; format: ADME, organism-based; parameters: dose 8 mg/kg, route intravenous; details: in vivo
[24] = Cmax in healthy human at 8 mg/kg, iv administered as 30 mins infusion every 24 hrs measured on day 7; format: ADME, organism-based; parameters: dose 8 mg/kg, route intravenous; details: in vivo
[25] = Drug excretion in adult human with hepatic impairment urine assessed as unchanged drug at 6 mg/kg, iv administered as single dose 30 mins infusion; format: ADME, organism-based; parameters: dose 6 mg/kg, route intravenous; details: read-out: Drug uptake
[26] = Drug excretion in healthy human urine assessed as unchanged drug at 4 mg/kg, iv administered as single dose 30 mins infusion; format: ADME, organism-based; parameters: dose 4 mg/kg, route intravenous; details: read-out: Drug uptake
[27] = Mean residence time in old healthy human at 4 mg/kg, iv administered as single dose 30 mins infusion; format: ADME, organism-based; parameters: dose 4 mg/kg, route intravenous; details: in vivo
[28] = Volume of distribution at steady state in adult human with hepatic impairment at 6 mg/kg, iv administered as single dose 30 mins infusion; format: ADME, organism-based; parameters: dose 6 mg/kg, route intravenous; details: in vivo, read-out: Vdss
[29] = Volume of distribution at steady state in nonobese human subjects at 4 mg/kg, iv administered as single dose 30 mins infusion; format: ADME, organism-based; parameters: dose 4 mg/kg, route intravenous; details: in vivo, read-out: Vdss
[30] = Volume of distribution at steady state in morbidly obese adult human at 4 mg/kg, iv administered as single dose 30 mins infusion; format: ADME, organism-based; parameters: dose 4 mg/kg, route intravenous; details: in vivo, read-out: Vdss
[31] = Volume of distribution at steady state in nonobese adult human at 4 mg/kg, iv administered as single dose 30 mins infusion; format: ADME, organism-based; parameters: dose 4 mg/kg, route intravenous; details: in vivo, read-out: Vdss
[32] = Volume of distribution at steady state in young healthy human at 4 mg/kg, iv administered as single dose 30 mins infusion; format: ADME, organism-based; parameters: dose 4 mg/kg, route intravenous; details: in vivo, read-out: Vdss
Homo sapiens [33] = assay: Volume of distribution at steady state in healthy human at 4 mg/kg, iv administered as single dose 30 mins infusion; format: ADME, organism-based; parameters: dose 4 mg/kg, route intravenous; details: in vivo, 0.5 h
[34] = Clearance in adult human with hepatic impairment at 6 mg/kg, iv administered as single dose 30 mins infusion; format: ADME, organism-based, Liver; parameters: dose 6 mg/kg, route intravenous; details: in vivo
[35] = Clearance in morbidly obese adult human at 4 mg/kg, iv administered as single dose 30 mins infusion; format: ADME, organism-based; parameters: dose 4 mg/kg, route intravenous; details: in vivo
[36] = Half life in healthy adult human at 6 mg/kg, iv administered as single dose 30 mins infusion; format: ADME, organism-based; parameters: dose 6 mg/kg, route intravenous; details: in vivo
[37] = Half life in nonobese human at 4 mg/kg, iv administered as single dose 30 mins infusion; format: ADME, organism-based; parameters: dose 4 mg/kg, route intravenous; details: in vivo
[38] = Half life in morbidly obese adult human at 4 mg/kg, iv administered as single dose 30 mins infusion; format: ADME, organism-based; parameters: dose 4 mg/kg, route intravenous; details: in vivo
Homo sapiens [39] = assay: Unbound clearance in healthy human at 6 mg/kg, iv administered as 30 mins infusion every 24 hrs measured on day 1; format: ADME, organism-based; parameters: dose 6 mg/kg, route intravenous; details: in vivo
Homo sapiens [40] = assay: Unbound clearance in healthy human at 4 mg/kg, iv administered as 30 mins infusion every 24 hrs measured on day 1; format: ADME, organism-based; parameters: dose 4 mg/kg, route intravenous; details: in vivo
[41] = Clearance in healthy human subjects at 12 mg/kg, iv administered as 30 mins infusion every 24 hrs measured on day 4; format: ADME, organism-based; parameters: dose 12 mg/kg, route intravenous; details: in vivo
[42] = Half life in healthy human subjects at 6 mg/kg, iv administered as 30 mins infusion every 24 hrs measured on days 1-3; format: ADME, organism-based; parameters: dose 6 mg/kg, route intravenous; details: in vivo
[43] = Half life in healthy human subjects at 8 mg/kg, iv administered as 30 mins infusion every 24 hrs measured on day 4; format: ADME, organism-based; parameters: dose 8 mg/kg, route intravenous; details: in vivo
[44] = Half life in healthy human at 8 mg/kg, iv administered as 30 mins infusion every 24 hrs measured on day 7; format: ADME, organism-based; parameters: dose 8 mg/kg, route intravenous; details: in vivo
[45] = Half life in healthy human at 6 mg/kg, iv administered as 30 mins infusion every 24 hrs measured on day 7; format: ADME, organism-based; parameters: dose 6 mg/kg, route intravenous; details: in vivo

## CCCCCCCCCC(=O)N[C@@H](Cc1c[nH]c2ccccc12)C(=O)N[C@H](CC(N)=O)C(=O)N[C@@H](CC(=O)O)C(=O)N[C@@H]1C(=O)NCC(=O)N[C@@H](CCCN)C(=O)N[C@@H](CC(=O)O)C(=O)N[C@H](C)C(=O)N[C@@H](CC(=O)O)C(=O)NCC(=O)N[C@H](CO)C(=O)N[C@@H]([C@H](C)CC(=O)O)C(=O)N[C@@H](CC(=O)c2ccccc2N)C(=O)O[C@@H]1C
[1]
  concentration at 24 h: < 3.3 µg/mL
[2]
  Cmax: 118 µg/mL
[3]
  Cmax: 53.2 µg/mL
[4]
  Cmax: 44 µg/mL
[5]
  Vd: 0.0976 L/kg
[6]
  Tmax: 0.6 h
Enterococcus
  MIC90: 2 µg/mL (≈ 1.23 µM)
[7]
  Vd: 0.096 L/kg
[8]
  Cmax: 116 µg/mL
[9]
  CL renal at 0.5 h: 0.12 mL/min/kg
[10]
  half-life: 6.79 h
[11]
  half-life: 7.74 h
[12]
  AUC(0-inf): 867 µg·h/mL
[13]
  AUC(0-inf): 322 µg·h/mL
[14]
  concentration at 24 h: 3.39 µg/mL
[15]
  AUC(0-inf): 1270 µg·h/mL
[16]
  AUC(0-inf): 1010 µg·h/mL
[17]
  AUC(0-inf): 773 µg·h/mL
Homo sapiens [18]
  AUC: 729.8 µg·h/mL
[19]
  AUC(0-inf): 747 µg·h/mL
[20]
  AUC(0-inf): 705 µg·h/mL
[21]
  Cmax: 141 µg/mL
[22]
  Cmax: 165 µg/mL
[23]
  Cmax: 130 µg/mL
[24]
  Cmax: 133 µg/mL
[25]
  dose excreted at 0.5 h: 49.3%
[26]
  dose excreted at 0.5 h: 59.7%
[27]
  MRT: 15.9 h
[28]
  Vd: 0.08 L/kg
[29]
  Vd: 0.13 L/kg
[30]
  Vd: 0.18 L/kg
[31]
  Vd: 0.13 L/kg
[32]
  Vd: 0.14 L/kg
Homo sapiens [33]
  Vdss: 6057 mL
[34]
  clearance: 0.118 mL/min/kg
[35]
  clearance: 0.13 mL/min/kg
[36]
  half-life: 8.06 h
[37]
  half-life: 8.04 h
[38]
  half-life: 8.12 h
Homo sapiens [39]
  CL: 0.992 mL/min/kg
Homo sapiens [40]
  CL: 1.41 mL/min/kg
[41]
  clearance: 0.15 mL/min/kg
[42]
  half-life: 7.6 h
[43]
  half-life: 8.3 h
[44]
  half-life: 9 h
[45]
  half-life: 8.9 h
